The source made the active and inactive calls. The rule behind the calls is not given here.
Legend:
Plasmodium falciparum [1] = experiment: Antimalarial activity against chloroquine-sensitive Plasmodium falciparum 3D7 infected in erythrocytes after 48 hrs by [3H]hypoxanthine incorporation assay; type: functional, organism-based
How it was run: (§1)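 Erythrocytes infected with P. falciparum at 1% parasitemia, 2% final hematocrit; growth read by [3H]-hypoxanthine incorporation after 48 h at 37°C. Inhibition % = [1 – (CPM treated IE – CPM NE)/(CPM untreated IE – CPM NE)] x 100, untreated IE as 100% growth. Triplicates, at least three times with different batches and cells; concentrations from 0.06 µM upward; IC50 from dose-response.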

Plasmodium falciparum [2] = experiment: Antimalarial activity against chloroquine-resistant Plasmodium falciparum S20 infected in erythrocytes after 48 hrs by [3H]hypoxanthine incorporation assay; type: functional, organism-based; how it was run: as §1
Plasmodium chabaudi [3] = experiment: Antimalarial activity against nonlethal Plasmodium chabaudi chabaudi AS infected in C57BL/6 mouse assessed as inhibition of parasitemia at 7.5 mg/kg/day, ip administered 1 hr post-infection and measured on day 5 post-infection; type: functional; conditions: route intraperitoneal
How it was run: (§2)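 C57BL/6 mice (7-10 per group, aged 7-10 weeks, 20 ± 3 g) infected i.p. with 106 IE of P. c. chabaudi AS; given daily i.p. doses of 0.75 to 7.5 mg/kg/day for 11 consecutive days (days 0-10), first dose 1 h p.i. Parasitemia counted daily in Giemsa-stained smears (≥1,000 erythrocytes) until day 12; inhibition relative to untreated mice.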

Plasmodium chabaudi [4] = experiment: Antimalarial activity against nonlethal Plasmodium chabaudi chabaudi AS infected in C57BL/6 mouse assessed as inhibition of parasitemia at 7.5 mg/kg/day, ip administered 1 hr post-infection and measured on day 6 post-infection; type: functional; conditions: route intraperitoneal; how it was run: as §2
Plasmodium chabaudi [5] = experiment: Antimalarial activity against nonlethal Plasmodium chabaudi chabaudi AS infected in C57BL/6 mouse assessed as inhibition of parasitemia at 7.5 mg/kg/day, ip administered 1 hr post-infection and measured on day 7 post-infection; type: functional; conditions: route intraperitoneal; how it was run: as §2
Plasmodium chabaudi [6] = experiment: Antimalarial activity against nonlethal Plasmodium chabaudi chabaudi AS infected in C57BL/6 mouse assessed as inhibition of parasitemia at 7.5 mg/kg/day, ip administered 1 hr post-infection and measured on day 8 post-infection; type: functional; conditions: route intraperitoneal; how it was run: as §2
Plasmodium chabaudi [7] = experiment: Antimalarial activity against nonlethal Plasmodium chabaudi chabaudi AS infected in C57BL/6 mouse assessed as inhibition of parasitemia at 3.75 mg/kg/day, ip administered 1 hr post-infection and measured on day 5 post-infection; type: functional; conditions: route intraperitoneal; how it was run: as §2
Plasmodium chabaudi [8] = experiment: Antimalarial activity against nonlethal Plasmodium chabaudi chabaudi AS infected in C57BL/6 mouse assessed as inhibition of parasitemia at 3.75 mg/kg/day, ip administered 1 hr post-infection and measured on day 6 post-infection; type: functional; conditions: route intraperitoneal; how it was run: as §2
Plasmodium chabaudi [9] = experiment: Antimalarial activity against nonlethal Plasmodium chabaudi chabaudi AS infected in C57BL/6 mouse assessed as inhibition of parasitemia at 3.75 mg/kg/day, ip administered 1 hr post-infection and measured on day 7 post-infection; type: functional; conditions: route intraperitoneal; how it was run: as §2
Plasmodium chabaudi [10] = experiment: Antimalarial activity against nonlethal Plasmodium chabaudi chabaudi AS infected in C57BL/6 mouse assessed as inhibition of parasitemia at 3.75 mg/kg/day, ip administered 1 hr post-infection and measured on day 8 post-infection; type: functional; conditions: route intraperitoneal; how it was run: as §2
Plasmodium chabaudi [11] = experiment: Antimalarial activity against nonlethal Plasmodium chabaudi chabaudi AS infected in C57BL/6 mouse assessed as inhibition of parasitemia at 0.75 mg/kg/day, ip administered 1 hr post-infection and measured on day 5 post-infection; type: functional; conditions: route intraperitoneal; how it was run: as §2
Plasmodium chabaudi [12] = experiment: Antimalarial activity against nonlethal Plasmodium chabaudi chabaudi AS infected in C57BL/6 mouse assessed as inhibition of parasitemia at 0.75 mg/kg/day, ip administered 1 hr post-infection and measured on day 6 post-infection; type: functional; conditions: route intraperitoneal; how it was run: as §2
Plasmodium chabaudi [13] = experiment: Antimalarial activity against nonlethal Plasmodium chabaudi chabaudi AS infected in C57BL/6 mouse assessed as inhibition of parasitemia at 0.75 mg/kg/day, ip administered 1 hr post-infection and measured on day 7 post-infection; type: functional; conditions: route intraperitoneal; how it was run: as §2
Plasmodium chabaudi [14] = experiment: Antimalarial activity against nonlethal Plasmodium chabaudi chabaudi AS infected in C57BL/6 mouse assessed as inhibition of parasitemia at 0.75 mg/kg/day, ip administered 1 hr post-infection and measured on day 8 post-infection; type: functional; conditions: route intraperitoneal; how it was run: as §2
Plasmodium chabaudi [15] = experiment: Antimalarial activity against nonlethal Plasmodium chabaudi chabaudi AS infected in C57BL/6 mouse assessed as inhibition of parasitemia at 0.075 mg/kg/day, ip administered 1 hr post-infection and measured on day 5 post-infection; type: functional, organism-based
How it was run: (§3)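 C57BL/6 mice (7-10 per group, 7-10 weeks old, 20 ± 3 g) were infected i.p. with 10^6 P. chabaudi chabaudi AS infected erythrocytes. Violacein was given i.p. daily for 11 days (days 0-10), starting 1 h post-infection. Parasitemia was counted daily on Giemsa-stained smears (≥1,000 erythrocytes) and inhibition was calculated against untreated infected mice.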

Plasmodium chabaudi [16] = experiment: Antimalarial activity against nonlethal Plasmodium chabaudi chabaudi AS infected in C57BL/6 mouse assessed as inhibition of parasitemia at 0.075 mg/kg/day, ip administered 1 hr post-infection and measured on day 6 post-infection; type: functional, organism-based; how it was run: as §3
Plasmodium chabaudi [17] = experiment: Antimalarial activity against nonlethal Plasmodium chabaudi chabaudi AS infected in C57BL/6 mouse assessed as inhibition of parasitemia at 0.075 mg/kg/day, ip administered 1 hr post-infection and measured on day 7 post-infection; type: functional, organism-based; how it was run: as §3
Plasmodium chabaudi [18] = experiment: Antimalarial activity against nonlethal Plasmodium chabaudi chabaudi AS infected in C57BL/6 mouse assessed as inhibition of parasitemia at 0.075 mg/kg/day, ip administered 1 hr post-infection and measured on day 8 post-infection; type: functional; conditions: route intraperitoneal
Plasmodium chabaudi [19] = experiment: Antimalarial activity against lethal Plasmodium chabaudi chabaudi AJ infected in C57BL/6 mouse assessed as mouse survival rate at 7.5 mg/kg/day, ip administered 1 hr post-infection and measured on day 9 post-infection; type: functional; conditions: route intraperitoneal
How it was run: (§4)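 C57BL/6 mice, groups of 10, aged 7-10 weeks, 20 ± 3 g, infected i.p. with 106 IE of lethal P. c. chabaudi AJ; 7.5 mg/kg/day given i.p. for 11 consecutive days (days 0-10 p.i.), first dose 1 h p.i.; survival followed daily versus untreated mice; Log-Rank test.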

Plasmodium chabaudi [20] = experiment: Antimalarial activity against lethal Plasmodium chabaudi chabaudi AJ infected in C57BL/6 mouse assessed as mouse survival rate at 7.5 mg/kg/day, ip administered 1 hr post-infection and measured on day 14 post-infection; type: functional; conditions: route intraperitoneal; how it was run: as §4
Plasmodium chabaudi [21] = experiment: Antimalarial activity against lethal Plasmodium chabaudi chabaudi AJ infected in C57BL/6 mouse assessed as mouse survival rate at 7.5 mg/kg/day, ip administered 1 hr post-infection and measured on day 16 post-infection; type: functional; conditions: route intraperitoneal; how it was run: as §4
[22] = Toxicity in erythrocytes assessed as red blood cell density at 14 uM after 48 hrs; type: cell-based; conditions: erythrocyte
How it was run: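 Uninfected erythrocytes were cultured 48 h at 37°C with a range of violacein concentrations. Cells were counted in a Neubauer chamber. RBC density was expressed as % of the drug-free control: (RBC/mL with violacein ÷ RBC/mL without) × 100. Results are means of triplicates ± SD, with Mann-Whitney U test for significance.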

Plasmodium falciparum [23] = experiment: Antimalarial activity against Plasmodium falciparum young blood forms (0 to 24 hrs ring stage) infected in erythrocytes after 24 hrs by [3H]hypoxanthine incorporation assay; type: functional, organism-based
How it was run: (§5)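 Synchronized (±6 h) P. falciparum 3D7 blood stages were prepared by repeated 5% sorbitol treatment. Rings (0-24 h) or trophozoites/schizonts (24-48 h) were used at 1% parasitemia and 2% final hematocrit, exposed to violacein for 24 h, and growth was read by [3H]-hypoxanthine incorporation. Inhibition % = [1 − (CPM treated − CPM uninfected RBC)/(CPM untreated − CPM uninfected RBC)] × 100. Runs were in triplicate.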

Plasmodium falciparum [24] = experiment: Antimalarial activity against Plasmodium falciparum mature blood forms (24 to 48 hrs ring stage) infected in erythrocytes after 24 hrs by [3H]hypoxanthine incorporation assay; type: functional, organism-based; conditions: in the assay text read “trophozoites and schizonts stage” for “ring stage”; how it was run: as §5
Plasmodium chabaudi [25] = experiment: Antimalarial activity against nonlethal Plasmodium chabaudi chabaudi AS infected in C57BL/6 mouse assessed inhibition of parasitemia at 7.5 mg/kg/day, ip for 10 days followed by compound withdrawal and measured on day 16 post-infection; type: functional; conditions: route intraperitoneal
How it was run: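 Mice infected i.p. with 106 P. c. chabaudi AS IE; 7.5 mg/kg/day given i.p. for 11 days (0-10 p.i.) from 1 h p.i., then withdrawn. Parasitemia followed in Giemsa-stained smears until day 22 p.i. versus untreated mice; Mann-Whitney U test.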

Plasmodium chabaudi [26] = experiment: Antimalarial activity against nonlethal Plasmodium chabaudi chabaudi AS infected in C57BL/6 mouse assessed as inhibition of parasitemia at 7.5 mg/kg/day, ip administered 5 days post-infection and measured on day 7 post-infection; type: functional; conditions: route intraperitoneal
How it was run: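 Mice infected i.p. with 106 P. c. chabaudi AS IE; 7.5 mg/kg/day given i.p. daily from day 5 p.i. (16% parasitemia) to day 10 (6 days). Parasitemia counted daily in Giemsa-stained smears (≥1,000 erythrocytes) versus untreated mice; Mann-Whitney U test.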

Compound `O=C1NC(c2c[nH]c3ccc(O)cc23)=C/C1=C1\C(=O)Nc2ccccc21` [VIOLACEIN] has an IC50 (Plasmodium falciparum [1]) of 850 nM, an IC50 (Plasmodium falciparum [2]) of 630 nM and an inhibition in vivo at 7.5 mg/kg/day (Plasmodium chabaudi [3]) of 56.5%. The inhibition in vivo at 7.5 mg/kg/day (Plasmodium chabaudi [4]) was 75.4%, the inhibition in vivo at 7.5 mg/kg/day (Plasmodium chabaudi [5]) was 86.9% and the inhibition in vivo at 7.5 mg/kg/day (Plasmodium chabaudi [6]) was 84.7%. The inhibition in vivo at 3.75 mg/kg/day (Plasmodium chabaudi [7]) was 33.2%, the inhibition in vivo at 3.75 mg/kg/day (Plasmodium chabaudi [8]) was 64.9% and the inhibition in vivo at 3.75 mg/kg/day (Plasmodium chabaudi [9]) was 82.1%. The inhibition in vivo at 3.75 mg/kg/day (Plasmodium chabaudi [10]) was 75.7%, the inhibition in vivo at 0.75 mg/kg/day (Plasmodium chabaudi [11]) was 3.58% and the inhibition in vivo at 0.75 mg/kg/day (Plasmodium chabaudi [12]) was 20.4%. The inhibition in vivo at 0.75 mg/kg/day (Plasmodium chabaudi [13]) was 39.2%, the inhibition in vivo at 0.75 mg/kg/day (Plasmodium chabaudi [14]) was 48.9% and the inhibition (Plasmodium chabaudi [15]) was “inactive”. The inhibition (Plasmodium chabaudi [16]) was “inactive”, the inhibition (Plasmodium chabaudi [17]) was “inactive” and the inhibition in vivo at 0.075 mg/kg/day (Plasmodium chabaudi [18]) was 12%. It also gave a survival at 7.5 mg/kg/day (Plasmodium chabaudi [19]) of 10%, a survival at 7.5 mg/kg/day (Plasmodium chabaudi [20]) of 14% and a survival at 7.5 mg/kg/day (Plasmodium chabaudi [21]) of 80%. For the same compound, the Activity [22] was “Toxic”, the inhibition (Plasmodium falciparum [23]) was “Active” and the inhibition (Plasmodium falciparum [24]) was “Active”. It also gave an inhibition in vivo at 7.5 mg/kg/day (Plasmodium chabaudi [25]) of 59% and an inhibition in vivo at 7.5 mg/kg/day (Plasmodium chabaudi [26]) of 50.1%.

— ChEMBL document CHEMBL1649433, “Violacein extracted from Chromobacterium violaceum inhibits Plasmodium growth in vitro and in vivo” (Antimicrob Agents Chemother, 2009)
